Reference: ChEMBL document CHEMBL1152506, “Characterization and synthetic application of a novel beta1,3-galactosyltransferase from Escherichia coli O55:H7” (Bioorg Med Chem, 2009)
Values belong to the molecule of their own block, whether it stands above or below them. The source made the active and inactive calls. No cut-off for these calls is given here.

Experiments:
[1] = target: T1, Putative glycosyltransferase (Escherichia coli O55:H7) (UniProt B1B4J9); experiment: Activity of Escherichia coli O55:H7 glycosyltransferase WbgO relative to GlcNAc
T1 sequence (whole entry): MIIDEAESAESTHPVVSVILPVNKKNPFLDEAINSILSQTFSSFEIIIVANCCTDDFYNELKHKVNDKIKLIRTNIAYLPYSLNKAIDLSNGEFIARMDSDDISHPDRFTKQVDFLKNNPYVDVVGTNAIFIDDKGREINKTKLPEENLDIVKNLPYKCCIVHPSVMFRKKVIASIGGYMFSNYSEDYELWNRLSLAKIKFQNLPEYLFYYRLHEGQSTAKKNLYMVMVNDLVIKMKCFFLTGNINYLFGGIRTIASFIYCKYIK
In short: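 GST-fused WbgO made in E. coli BL21(DE3) and purified on glutathione resin. Assayed in 50 µL of 50 mM HEPES pH 7.0 with 5 mM MnCl2, 0.3 mM UDP-Gal plus UDP-[6-3H]Gal (10,000 cpm), 2 mM acceptor and 4 µg enzyme, 37 °C for 1 h. Control omitted the acceptor. Incorporated 3H was read by liquid scintillation counting and expressed relative to GlcNAc.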

[2] = target: T1, Putative glycosyltransferase (Escherichia coli O55:H7); experiment: Activity of Escherichia coli O55:H7 glycosyltransferase WbgO
In short: (§1)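 Apparent kinetics for purified GST-WbgO, using the radioactive UDP-[6-3H]Gal transfer assay with scintillation counting. The acceptor (GlcNAc, GalNAc or lacto-N-triose) was varied at 0.1, 0.2, 0.5, 1 and 2 mM with UDP-Gal fixed at 1 mM. UDP-Gal was varied at 0.1–2 mM with 20 mM GlcNAc. Base buffer was HEPES pH 7.0 with 5 mM MnCl2.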

[3] = substrate: CC(=O)N[C@@H]1[C@@H](O)[C@@H](O)[C@@H](CO)O[C@H]1O; experiment: (§2) Activity of Escherichia coli O55:H7 glycosyltransferase WbgO by Lineweaver-Burke analysis; in short: as §1
[4] = substrate: CC(=O)N[C@@H]1[C@@H](O)[C@H](O)[C@@H](CO)O[C@H]1O; experiment: as §2; in short: as §1
[5] = substrate: CC(=O)N[C@H]1[C@H](O[C@H]2[C@@H](O)[C@@H](CO)O[C@@H](O[C@H]3[C@H](O)[C@@H](O)[C@H](O)O[C@@H]3CO)[C@@H]2O)O[C@H](CO)[C@@H](O)[C@@H]1O[C@@H]1O[C@H](CO)[C@H](O)[C@H](O)[C@H]1O; experiment: as §2; in short: as §1
[6] = substrate: CC(=O)N[C@@H]1[C@@H](O)[C@@H](O)[C@@H](CO)O[C@H]1O; experiment: (§3) Ratio of Kcat to Km for Escherichia coli O55:H7 glycosyltransferase WbgO by Lineweaver-Burke analysis; in short: as §1
[7] = substrate: CC(=O)N[C@@H]1[C@@H](O)[C@H](O)[C@@H](CO)O[C@H]1O; experiment: as §3; in short: as §1
[8] = substrate: CC(=O)N[C@H]1[C@H](O[C@H]2[C@@H](O)[C@@H](CO)O[C@@H](O[C@H]3[C@H](O)[C@@H](O)[C@H](O)O[C@@H]3CO)[C@@H]2O)O[C@H](CO)[C@@H](O)[C@@H]1O[C@@H]1O[C@H](CO)[C@H](O)[C@H](O)[C@H]1O; experiment: as §3; in short: as §1

Molecule: CC(=O)N[C@@H]1[C@@H](O)[C@H](O)[C@@H](CO)O[C@H]1O
Activity [1]: 100% | Activity [2]: Active

Molecule: CC(=O)N[C@H]1[C@H](Oc2ccc([N+](=O)[O-])cc2)O[C@H](CO)[C@@H](O)[C@@H]1O
Activity [1]: 73%

B1: Putative glycosyltransferase (Escherichia coli O55:H7), B1B4J9 (protein)
chain: T1 sequence (whole entry)
Km [3]: 327 µM | Vmax [3]: 120 pmol/min | kcat [3]: 0.0285 s⁻¹ | Km [4]: 323 µM | Vmax [4]: 179 pmol/min | kcat [4]: 0.0425 s⁻¹ | Km [5]: 55 µM | Vmax [5]: 176 pmol/min | kcat [5]: 0.0417 s⁻¹ | kcat/Km [6]: 87.2 M⁻¹ s⁻¹ | kcat/Km [7]: 132 M⁻¹ s⁻¹ | kcat/Km [8]: 278 M⁻¹ s⁻¹

Continued, values first:

Activity [1]: 43% | Activity [2]: Active
Molecule: CC(=O)N[C@@H]1[C@@H](O)[C@@H](O)[C@@H](CO)O[C@H]1O

Activity [1]: 16%
Molecule: CC(=O)N[C@H]1[C@H](O[C@H]2[C@@H](O)[C@@H](CO)O[C@@H](O[C@H]3[C@H](O)[C@@H](O)[C@H](O)O[C@@H]3CO)[C@@H]2O)O[C@H](CO)[C@H](O)[C@@H]1O
